# ChEMBL document CHEMBL1125033, “Structure-activity relationship of antiestrogens. Phenolic analogues of 2,3-diaryl-2H-1-benzopyrans” (J Med Chem, 1990)
# Assays:
# [1] = test system: Anti-estrogen binding site (AEBS) (Rattus norvegicus); test: Relative binding affinity against Antiestrogen binding site(AEBS)
# [2] = target: T1, Estrogen receptor (Rattus norvegicus) (UniProt P06211+Q62986)
# [3] = target: T1, Estrogen receptor (Rattus norvegicus); remark: listed apart in the source
# [4] = target: T1, Estrogen receptor (Rattus norvegicus); test: Relative binding affinity against estrogen receptor(ER); type: protein assay
# Method in brief: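 Uterine cytosol from immature rats primed s.c. with 0.1 μg E₂ 24 h before sacrifice, one uterine equivalent per mL TEA buffer (pH 7.4, 7% DMF). Incubated 18-20 h at 4 °C with ³H-E₂ (5 × 10⁻⁹ M) and competitor at 10⁻⁴–10⁻⁹ M, in triplicate. Charcoal-dextran separation for 20 min, then scintillation counting.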
SMILES,relative binding affinity (RBA) [1],Mean weight [2],Mean weight [3],relative binding affinity (RBA) [4]
Oc1ccc(C2=Cc3ccccc3OC2c2ccc(OCCN3CCCCC3)cc2)cc1 (stereo not given),14,10.4 mg,11.6 mg,4.2
COc1ccc(C2=C(C(=O)c3ccc(OCCN4CCCC4)cc3)c3ccccc3CC2)cc1,25,18.6 mg,29.1 mg,8
COc1ccc2c(c1)OC(c1ccc(OCCN3CCCCC3)cc1)C(c1ccccc1)=C2 (stereo not given),21,22.6 mg,43.1 mg,0.02
Oc1ccc2c(c1)OC(c1ccc(OCCN3CCCCC3)cc1)C(c1ccccc1)=C2 (stereo not given),13,15.2 mg,21.2 mg,9.5
C1=C(c2ccccc2)C(c2ccc(OCCN3CCCCC3)cc2)Oc2ccccc21 (stereo not given),225,15.3 mg,18.6 mg,–
Oc1ccc(C2=Cc3ccc(O)cc3OC2c2ccc(OCCN3CCCCC3)cc2)cc1 (stereo not given),2.2,10.6 mg,12.4 mg,49
Oc1ccc(C2=Cc3ccc(O)cc3OC2c2ccc(O)cc2)cc1 (stereo not given),–,14.2 mg,44.2 mg,2.2
O=C(c1ccc(OCCN2CCCC2)cc1)c1c(-c2ccc(O)cc2)sc2cc(O)ccc12,6.5,25.5 mg,25.6 mg,93
